# Experimental data as given in article PMC4857052 (Molecular pharmacology, 2012).
# Entries after “also recorded” stand apart in the source; their conditions may differ.
# How the values were obtained:
# [1] = system: T. b. brucei bloodstream forms strain 427 WT; assay: Alamar blue drug sensitivity assay, wild-type; type: cell-based, Trypanosoma brucei brucei; settings: for effect on bloodstream trypanosomes (in words): Alamar blue viability assay; for EC50: Trypanosoma brucei, read-out: EC50, WT, Mean, Alamar blue assay, wild-type sensitive control strain
# How it was run: (§1)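 Bloodstream-form T. b. brucei s427 grown in HMI-9 with 10% FBS at 37°C under 5% CO2. Resistant lines were made by months of stepwise-increasing exposure to the analog, then cloned by limiting dilution. Viability was read by resazurin (Alamar blue) reduction. Thymidine rescue was tested by adding 100 μM thymidine.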
# [2] = system: 5FURes T. b. brucei; assay: Alamar blue drug sensitivity assay, 5FURes; type: cell-based, Trypanosoma brucei brucei; settings: for EC50: Trypanosoma brucei, read-out: EC50, 5FURes, Mean; for RF, 5FURes: resistance factor: IC50(resistant clone)/IC50(WT)
# How it was run: as §1
# [3] = system: 5FOARes T. b. brucei; assay: Alamar blue drug sensitivity assay, 5FOARes; type: cell-based, Trypanosoma brucei brucei; settings: for EC50: Trypanosoma brucei, read-out: EC50, 5FOARes, Mean; for RF, 5FOARes: resistance factor: IC50(resistant clone)/IC50(WT)
# How it was run: as §1
# [4] = system: 5F-2′dURes T. b. brucei; assay: Alamar blue drug sensitivity assay, 5F-2′dURes; type: cell-based, Trypanosoma brucei brucei; settings: for EC50: Trypanosoma brucei, read-out: EC50, 5F-2′dURes, Mean; for RF, 5F-2′dURes: resistance factor: IC50(resistant clone)/IC50(WT)
# How it was run: as §1
# [5] = molecular target: TbU1; settings: procyclic forms (PCF), ref De Koning and Jarvis (1998), Papageorgiou et al. (2005), Gudin et al. (2006), cited from earlier work; for Ki: read-out: Ki, U1; for Ki / Ki, U1: NE = no effect on uptake at concentration indicated
# [6] = system: T. b. brucei bloodstream forms; assay: Uptake of other radiolabeled pyrimidines by wild-type bloodstream forms; type: cell-based, Trypanosoma brucei brucei; settings: over 15 min; 2.5 μM [3H]-2′-deoxycytidine, 0.25 μM [3H]-cytosine, 1 μM [3H]-thymine
# [7] = molecular target: TbU3 uracil transporter; assay: [3H]-uracil transport in bloodstream forms; type: cell-based, Trypanosoma brucei brucei; settings: for Km: read-out: Km, U3, bloodstream forms (BSF), Km of the permeant itself
# [8] = system: P1-type nucleoside transporter; assay: [3H]-inosine uptake in bloodstream forms; type: cell-based, Trypanosoma brucei brucei; settings: read-out: Km of inosine uptake; n = 3
# How it was run: (§2)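 Log-phase cells were washed into HEPES/bicarbonate glucose buffer (pH 7.3) at 1 × 10^8/ml and mixed with an equal volume of [3H]-permeant, with or without unlabeled competitor, at ambient temperature. Uptake was stopped with ice-cold buffer containing saturating unlabeled permeant, then cells were spun through oil. Counts were corrected for nonspecific binding and Km, Vmax and Ki obtained by curve fitting. Runs were in triplicate. Thymidine: 10 μM label, 15 min. Orotic acid: 10 min.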
# [9] = system: TbT1 (P1-type nucleoside transporter); assay: [3H]-thymidine transport in bloodstream forms; type: cell-based, Trypanosoma brucei brucei; settings: bloodstream forms
# [10] = molecular target: TbU3; assay: [3H]-uridine transport in bloodstream forms; type: cell-based, Trypanosoma brucei brucei; settings: 2.5 μM [3H]-uridine
# [11] = system: 5-FURes T. b. brucei; assay: Pyrimidine transport in 5-FURes bloodstream forms; type: cell-based, Trypanosoma brucei brucei
# [12] = system: s427WT T. b. brucei bloodstream forms; assay: Kinetic parameters of pyrimidine transport in wild-type bloodstream forms; type: cell-based, Trypanosoma brucei brucei; settings: [3H]-permeant; strain s427WT
# How it was run: as §2
smiles,measurement,setting,value
C[C@H]1O[C@@H](n2cc(F)c(=O)[nH]c2=O)[C@H](O)[C@@H]1O [5-fluoro-5′deoxyuridine],effect on bloodstream trypanosomes (in words),[1],no effect up to at least 1 mM
Nc1nc(=O)n([C@@H]2O[C@H](CO)[C@@H](O)[C@H]2O)cc1F [5-fluorocytidine],effect on bloodstream trypanosomes (in words),[1],no effect up to at least 1 mM
Nc1nc(=O)[nH]cc1F [5-fluorocytosine],effect on bloodstream trypanosomes (in words),[1],no effect up to at least 1 mM
O=c1[nH]c(=O)n([C@@H]2O[C@H](CO)[C@@H](O)[C@H]2O)cc1F [5-fluorouridine],effect on bloodstream trypanosomes (in words),[1],no effect up to at least 1 mM; also recorded: no effect on trypanosome growth
"O=c1[nH]c(=O)n([C@H]2C[C@H](O)[C@@H](CO)O2)cc1Cl [5Cl-2’-dUrd, 5-chloro-2′-deoxyuridine]",EC50,[1],54 µM
same,fold more sensitive than wild-type,[2]; 5-FURes,15 fold
same,EC50,[2],3.7 µM
same,"RF, 5FURes",[2],0.07
same,EC50,[3],91 µM
same,"RF, 5FOARes",[3],1.7
same,EC50,[4],22 µM
same,"RF, 5F-2′dURes",[4],0.4
"Nc1nc(=O)n([C@H]2C[C@H](O)[C@@H](CO)O2)cc1F [5Fl-2’-Ctd, 5-fluoro-2′-deoxycytidine]",EC50,[1],49.4 µM
same,reduction of sensitivity by addition of 100 μM thymidine,[1]; wild-type,78 fold
same,EC50,[2],55 µM
same,"RF, 5FURes",[2],1.1
same,EC50,[3],126 µM
same,"RF, 5FOARes",[3],2.6
same,EC50,[4],> 5000 µM
same,"RF, 5F-2′dURes",[4],>100
C[C@H]1O[C@@H](n2ccc(=O)[nH]c2=O)[C@H](O)[C@@H]1O [5′-deoxyuridine],effect on bloodstream trypanosomes (in words),[1],no effect up to at least 1 mM
O=c1cn[nH]c(=O)[nH]1 [6-Azauracil],EC50,[1],958 µM
same,EC50,[2],157 µM
same,"RF, 5FURes",[2],0.16
same,EC50,[3],1390 µM
same,"RF, 5FOARes",[3],1.4
same,EC50,[4],1100 µM
same,"RF, 5F-2′dURes",[4],1.2
same,Ki,[5],~1000 µM
Cc1cc(=O)[nH]c(=O)[nH]1 [6-Methyluracil],Ki,[5],> 2500 µM
Nc1ncnc2[nH]cnc12 [Adenine],"Ki, U1",[5],"NE, 1000"
Nc1ncnc2c1ncn2[C@@H]1O[C@H](CO)[C@@H](O)[C@H]1O [Adenosine],"Ki, U1",[5],"NE, 1000"
Nc1cc[nH]c(=O)n1 [Cytosine],accumulation of radiolabeled permeant (in words),[6],did not detectably accumulate
same,"Ki, U1",[5],"NE, 1000"
Nc1nc2nc[nH]c2c(=O)[nH]1 [Guanine],Ki,[5],> 25 µM
Nc1nc2c(ncn2[C@@H]2O[C@H](CO)[C@@H](O)[C@H]2O)c(=O)[nH]1 [Guanosine],"Ki, U1",[5],"NE, 1000"
O=c1[nH]cnc2nc[nH]c12 [Hypoxanthine],"Ki, U3",[7],"NE, 1000"
same,"Ki, U1",[5],"NE, 1000"
O=c1[nH]cnc2c1ncn2[C@@H]1O[C@H](CO)[C@@H](O)[C@H]1O [Inosine],Km,[8],0.89 ± 0.15 µM
same,"Ki, U1",[5],"NE, 1000"
N=C(N)c1ccc(OCCCCCOc2ccc(C(=N)N)cc2)cc1 [Pentamidine],EC50,[1],0.0078 µM
same,EC50,[2],0.0073 µM
same,"RF, 5FURes",[2],0.94
same,EC50,[3],0.017 µM
same,"RF, 5FOARes",[3],2.2
same,EC50,[4],0.0079 µM
same,"RF, 5F-2′dURes",[4],1.0
Cc1c[nH]c(=O)[nH]c1=O [Thymine],effect on [3H]-thymidine transport (in words),[9],little or no effect
same,accumulation of radiolabeled permeant (in words),[6],did not detectably accumulate
same,Ki,[5],> 1000 µM
O=c1cc[nH]c(=O)[nH]1 [Uracil],reduction of [3H]-uracil transport by unlabeled uracil,"[7]; 0.15 μM [3H]-uracil, 1 mM unlabeled uracil",> 97%
same,rate of [3H]-uracil transport,"[7]; 0.15 μM [3H]-uracil, linear for at least 120 s",0.034 ± 0.002 pmol (10^7 cells)^−1s^−1
same,Vmax of uracil transport,[7]; mean of six triplicate experiments,0.14 ± 0.03 pmol × 10^7 cells^−1 × s^−1
same,Km,[7],0.54 ± 0.11 µM
same,effect on [3H]-thymidine transport (in words),[9],failing to reach 50% inhibition even at 2.5 mM
same,Ki,"[10]; read-out: Ki for inhibition of [3H]-uridine uptake, n = 3",1.6 ± 0.2 µM
same,Km,"[11]; [3H]-permeant, strain 5-FURes",0.66 ± 0.15 µM
same,Vmax,"[11]; [3H]-permeant, strain 5-FURes",0.16 ± 0.02 pmol (10^7 cells)^−1s^−1
same,Km,[12],1.5 ± 0.3 µM
same,Vmax,[12],0.27 ± 0.05 pmol (10^7 cells)^−1s^−1
same,Km,"[5]; read-out: Km, U1, bold entry",0.46 ± 0.09 µM
O=c1[nH]c(=O)c2[nH]c(=O)[nH]c2[nH]1 [Uric acid],"Ki, U1",[5],"NE, 1000"
O=c1ccn([C@@H]2O[C@H](CO)[C@@H](O)[C@H]2O)c(=O)[nH]1 [Uridine],inhibition of [3H]-uracil uptake,"[7]; 10 mM of the nucleoside, 0.15 μM [3H]-uracil",~ 50%
same,Km,[7],9500 ± 2700 µM
same,rate of [3H]-uridine transport,[10]; 0-30 min,0.0043 ± 0.0003 pmol(10^7 cells)^−1s^−1
same,Ki,"[11]; read-out: Ki for [3H]-uracil transport in 5-FURes, n = 3",~10000 µM
same,Km,[12],9500 ± 2700 µM
same,Vmax,[12],16 ± 4 pmol (10^7 cells)^−1s^−1
same,Ki,[5],33 ± 5 µM
